The results in this text go back to ChEMBL document CHEMBL1649483, “Molecular analysis of the gyrA and gyrB quinolone resistance-determining regions of fluoroquinolone-resistant Clostridium difficile mutants selected in vitro” (2009).

Converted amounts (≈) assume the structure as drawn. Bounds are passed on as bounds.

Common to all, as to format: functional
Assay [1] deals with Clostridioides difficile. As to the kind of experiment: Antimicrobial activity against Clostridium difficile CD25 expressing tcdA, tcdB gene and GyrB Ser416Ala mutant gene by Etest method.
Assay [2] deals with Clostridioides difficile. Nature of the assay: Antimicrobial activity against Clostridium difficile BI2 by Etest method. The procedure, abridged:
(§1)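 Parent clinical or nontoxigenic isolate tested for gatifloxacin susceptibility by Etest, run per the manufacturer's instructions; a fluoroquinolone breakpoint of 8 μg/ml was applied.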

The test system of assay [3] is Clostridioides difficile. Nature of the assay: Antimicrobial activity against Clostridium difficile A422G harboring GyrA Thr82Ile and GyrB Leu451Phe mutant genes selected after 8 ug/ml of levofloxacin by Etest method. A digest of the protocol: (§2)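 Stable in vitro-selected mutant tested for gatifloxacin susceptibility by Etest, per the manufacturer's instructions, with an 8 μg/ml breakpoint. For selection, the parent was grown in antibiotic-free brain heart infusion (BHI) for 24 h at 35°C under anaerobic conditions. […] Later steps used double the MIC. Stability was confirmed by three subcultures.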

Assay [4] deals with Clostridioides difficile. As to the kind of experiment: Antimicrobial activity against Clostridium difficile A422 expressing tcdA and tcdB gene by Etest method. A digest of the protocol:
as §1

Assay [5] deals with Clostridioides difficile. Nature of the assay: Antimicrobial activity against Clostridium difficile C253e selected after 4 ug/ml of moxifloxacin by Etest method.
The test system of assay [6] is Clostridioides difficile. Nature of the assay: Antimicrobial activity against Clostridium difficile A422A selected after 4 ug/ml of levofloxacin by Etest method. The procedure, abridged: as §2
In assay [7] the test system is Clostridioides difficile. Nature of the assay: Antimicrobial activity against Clostridium difficile CD5B harboring GyrB Ser416Ala mutant gene selected after 4 ug/ml of levofloxacin by Etest method.
Assay [8] concerns Clostridioides difficile. As to the kind of experiment: Antimicrobial activity against Clostridium difficile C253i harboring GyrA Ala118Ser mutant gene selected after 8 ug/ml of moxifloxacin by Etest method.
In assay [9] the test system is Clostridioides difficile. As to the kind of experiment: Antimicrobial activity against Clostridium difficile CD5h harboring GyrA Ala92Glu and GyrB Ser416Ala mutant genes selected after 8 ug/ml of moxifloxacin by Etest method.
Assay [10] relates to Clostridioides difficile. As to the kind of experiment: Antimicrobial activity against Clostridium difficile A422b selected after 2 ug/ml of moxifloxacin by Etest method. The procedure, abridged: as §2
For assay [11], the system named is Clostridioides difficile. Nature of the assay: Antimicrobial activity against Clostridium difficile CD5A harboring GyrB Ser416Ala mutant gene selected after 4 ug/ml of levofloxacin by Etest method.
Assay [12] relates to Clostridioides difficile. As to the kind of experiment: Antimicrobial activity against Clostridium difficile A422g harboring GyrA Asp81Asn mutant gene selected after 8 ug/ml of moxifloxacin by Etest method. A digest of the protocol: as §2
The test system of assay [13] is Clostridioides difficile. Nature of the assay: Antimicrobial activity against Clostridium difficile BI2A selected after 4 ug/ml of levofloxacin by Etest method. The procedure, abridged:
as §2

Assay [14] has as its system Clostridioides difficile. Nature of the assay: Antimicrobial activity against Clostridium difficile C253C selected after 4 ug/ml of levofloxacin by Etest method.
Assay [15] has as its system Clostridioides difficile. Nature of the assay: Antimicrobial activity against Clostridium difficile 630a selected after 2 ug/ml of moxifloxacin by Etest method. A digest of the protocol: as §2
Assay [16] concerns Clostridioides difficile. Nature of the assay: Antimicrobial activity against Clostridium difficile CD5d harboring GyrB Ser416Ala mutant gene selected after 4 ug/ml of moxifloxacin by Etest method.
Assay [17] has as its system Clostridioides difficile. As to the kind of experiment: Antimicrobial activity against Clostridium difficile C253 expressing tcdA and tcdB gene by Etest method. The procedure, abridged:
as §1

Assay [18] has as its system Clostridioides difficile. Nature of the assay: Antimicrobial activity against Clostridium difficile BI2a harboring GyrB Arg447Lys mutant gene selected after 2 ug/ml of moxifloxacin by Etest method. A digest of the protocol: as §2
Assay [19] relates to Clostridioides difficile. Nature of the assay: Antimicrobial activity against Clostridium difficile 630D harboring GyrA Ala118Val mutant gene selected after 8 ug/ml of levofloxacin by Etest method. The procedure, abridged: as §2
In assay [20] the test system is Clostridioides difficile. Nature of the assay: Antimicrobial activity against Clostridium difficile C253c selected after 2 ug/ml of moxifloxacin by Etest method.
The test system of assay [21] is Clostridioides difficile. Nature of the assay: Antimicrobial activity against Clostridium difficile 630g harboring GyrB […] mutant gene selected after 8 ug/ml of moxifloxacin by Etest method. A digest of the protocol: as §2
Assay [22] has as its system Clostridioides difficile. As to the kind of experiment: Antimicrobial activity against Clostridium difficile A422e selected after 4 ug/ml of moxifloxacin by agar dilution method.
Assay [23] concerns Clostridioides difficile. As to the kind of experiment: Antimicrobial activity against Clostridium difficile A422E harboring GyrB Leu451Phe mutant gene selected after 8 ug/ml of levofloxacin by agar dilution method. On the technique in general: In agar dilution the substance is mixed into plates at graded concentrations.
For assay [24], the system named is Clostridioides difficile. As to the kind of experiment: Antimicrobial activity against Clostridium difficile 630g harboring GyrB […] mutant gene selected after 8 ug/ml of moxifloxacin by agar dilution method.
Assay [25] relates to Clostridioides difficile. As to the kind of experiment: Antimicrobial activity against Clostridium difficile 630F harboring GyrA Ala118Val mutant gene selected after 8 ug/ml of levofloxacin by agar dilution method.
For assay [26], the system named is Clostridioides difficile. Nature of the assay: Antimicrobial activity against Clostridium difficile C253a selected after 2 ug/ml of moxifloxacin by agar dilution method.
The test system of assay [27] is Clostridioides difficile. Nature of the assay: Antimicrobial activity against Clostridium difficile A422 expressing tcdA and tcdB gene by agar dilution method.
Assay [28] concerns Clostridioides difficile. Nature of the assay: Antimicrobial activity against Clostridium difficile CD5C harboring GyrB Ser416Ala mutant gene selected after 4 ug/ml of levofloxacin by agar dilution method.
Assay [29] concerns Clostridioides difficile. Nature of the assay: Antimicrobial activity against Clostridium difficile CD5a harboring GyrB Ser416Ala mutant gene selected after 2 ug/ml of moxifloxacin by agar dilution method.
Assay [30] concerns Clostridioides difficile. Nature of the assay: Antimicrobial activity against Clostridium difficile BI2B selected after 4 ug/ml of levofloxacin by agar dilution method.
Assay [31] deals with Clostridioides difficile. Nature of the assay: Antimicrobial activity against Clostridium difficile C253 expressing tcdA and tcdB gene by agar dilution method.
The subject of assay [32] is Clostridioides difficile. As to the kind of experiment: Antimicrobial activity against Clostridium difficile 630a selected after 2 ug/ml of moxifloxacin by agar dilution method.
Assay [33] deals with Clostridioides difficile. Nature of the assay: Antimicrobial activity against Clostridium difficile CD5 1-g harboring GyrA Ala92Glu and GyrB Ser416Ala mutant genes selected after 8 ug/ml of moxifloxacin by agar dilution method.
In assay [34] the test system is Clostridioides difficile. As to the kind of experiment: Antimicrobial activity against Clostridium difficile CD5D harboring GyrB Ser416Ala mutant gene selected after 8 ug/ml of levofloxacin by agar dilution method.
Assay [35] relates to Clostridioides difficile. As to the kind of experiment: Antimicrobial activity against Clostridium difficile C253D selected after 8 ug/ml of levofloxacin by agar dilution method.
Assay [36] has as its system Clostridioides difficile. As to the kind of experiment: Antimicrobial activity against Clostridium difficile BI2b harboring GyrB Arg447Lys mutant gene selected after 2 ug/ml of moxifloxacin by agar dilution method.
The test system of assay [37] is Clostridioides difficile. Nature of the assay: Antimicrobial activity against Clostridium difficile A422b selected after 2 ug/ml of moxifloxacin by agar dilution method.
The subject of assay [38] is Clostridioides difficile. As to the kind of experiment: Antimicrobial activity against Clostridium difficile 630f selected after 4 ug/ml of moxifloxacin by agar dilution method.
Assay [39] deals with Clostridioides difficile. As to the kind of experiment: Antimicrobial activity against Clostridium difficile 630C selected after 4 ug/ml of levofloxacin by agar dilution method.
Assay [40] has as its system Clostridioides difficile. As to the kind of experiment: Antimicrobial activity against Clostridium difficile C253B selected after 4 ug/ml of levofloxacin by agar dilution method.
Assay [41] concerns Clostridioides difficile. Nature of the assay: Antimicrobial activity against Clostridium difficile 630h harboring GyrB […] mutant gene selected after 8 ug/ml of moxifloxacin by agar dilution method.

Regarding `COc1c(N2CCNC(C)C2)c(F)cc2c(=O)c(C(=O)O)cn(C3CC3)c12` (stereo unspecified) [GATIFLOXACIN], the MIC in the assay with Clostridioides difficile [1] is 0.5 µg/mL (≈ 1.33 µM); in the assay with Clostridioides difficile [2], 0.75 µg/mL (≈ 2 µM); in the assay on Clostridioides difficile [3] it was not below 32 µg/mL; in the assay on Clostridioides difficile [4] it was 0.75 µg/mL (≈ 2 µM); in the assay on Clostridioides difficile [5], 1 µg/mL; in the assay with Clostridioides difficile [6] it was 1 µg/mL. Besides, the MIC in the assay with Clostridioides difficile [7] is 0.5 µg/mL; with Clostridioides difficile [8], 8 µg/mL; in the assay on Clostridioides difficile [9], 3 µg/mL; in the assay on Clostridioides difficile [10], 1.5 µg/mL; in the assay on Clostridioides difficile [11] it was 0.5 µg/mL; with Clostridioides difficile [12], not below 32 µg/mL. In addition, the MIC in the assay with Clostridioides difficile [13] was determined as 2 µg/mL; in the assay on Clostridioides difficile [14], 0.5 µg/mL; in the assay on Clostridioides difficile [15] it was 0.75 µg/mL; with Clostridioides difficile [16], 0.75 µg/mL; against Clostridioides difficile [17], 0.5 µg/mL (≈ 1.33 µM); with Clostridioides difficile [18], 1.5 µg/mL. Also, the minimal inhibitory concentration (MIC) in the assay with Clostridioides difficile [19] is 3 µg/mL; in the assay with Clostridioides difficile [20], 1 µg/mL; in the assay on Clostridioides difficile [21], not below 32 µg/mL.
Take `C[C@H]1COc2c(N3CCN(C)CC3)c(F)cc3c(=O)c(C(=O)O)cn1c23.C[C@H]1COc2c(N3CCN(C)CC3)c(F)cc3c(=O)c(C(=O)O)cn1c23.O` [LEVOFLOXACIN]: the MIC in the assay with Clostridioides difficile [22] was found to be 4 µg/mL; in the assay with Clostridioides difficile [23], 2 µg/mL; in the assay with Clostridioides difficile [24] it was 64 µg/mL; in the assay with Clostridioides difficile [25] it was 8 µg/mL; in the assay on Clostridioides difficile [26], 4 µg/mL; in the assay on Clostridioides difficile [27], 2 µg/mL. The MIC in the assay on Clostridioides difficile [28] was 1 µg/mL; in the assay with Clostridioides difficile [29], 2 µg/mL; in the assay with Clostridioides difficile [30], 1 µg/mL; against Clostridioides difficile [31] it was 2 µg/mL; in the assay on Clostridioides difficile [32], 4 µg/mL; with Clostridioides difficile [33] it was 16 µg/mL. For the same molecule, the MIC was found to be 2 µg/mL with Clostridioides difficile [34]; 2 µg/mL in the assay on Clostridioides difficile [35]; 8 µg/mL in the assay on Clostridioides difficile [36]; 4 µg/mL in the assay on Clostridioides difficile [37]; 4 µg/mL in the assay on Clostridioides difficile [38]; 1 µg/mL in the assay on Clostridioides difficile [39]. Further, the MIC with Clostridioides difficile [40] amounted to 1 µg/mL; in the assay on Clostridioides difficile [41], 64 µg/mL.

A word on the MIC: it is the least concentration at which growth counts as inhibited.
